According to ChEMBL document CHEMBL3044706, “Lignans and neolignans from Brassica fruticulosa: effects on seed germination and plant growth” (2003):
Active and inactive are the calls of the source. The calls are words filed in the database; no cut-off is given here.

What was measured:
Lactuca sativa [1] = assay: Stimulation of shoot elongation in Lactuca sativa (lettuce) at 10^-4 to 10^-9 M after 5 days relative to control; assay type: functional, organism-based
In short: (§1)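 Lettuce seeds, 25 per 50 mm Petri dish on one Whatman No. 1 filter paper, with 2.5 mL test solution in 10 mM MES pH 6 (10^-4 M, diluted to 10^-9 M). Dishes were Parafilm-sealed and kept at 25 °C in the dark. Germination was scored daily for 5 days, then root/shoot lengths were measured on plants frozen at -20 °C. Four replicates, expressed as % difference from parallel control, with Student's t-test.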

Allium cepa [2] = assay: Inhibition of shoot elongation in Allium cepa (onion) at 10^-4 to 10^-9 M after 7 days relative to control; assay type: functional, organism-based
In short: (§2)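 Seeds (cress 3 days, tomato 5 days, onion 7 days), 25 per 90 mm Petri dish on one Whatman No. 1 filter paper, with 5 mL test solution in 10 mM MES pH 6 (10^-4 M, diluted to 10^-9 M). Dishes were sealed and kept at 25 °C in the dark. Germination was scored daily, then root/shoot lengths were taken after freezing at -20 °C. Four replicates, expressed as % difference from control, with t-test.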

Solanum lycopersicum [3] = assay: Inhibition of shoot elongation in Solanum lycopersicum (tomato) at 10^-4 to 10^-9 M after 5 days relative to control; assay type: functional, organism-based; in short: as §2
Solanum lycopersicum [4] = assay: Effect on root elongation in Solanum lycopersicum (tomato) at 10^-4 to 10^-9 M after 5 days relative to control; assay type: functional, organism-based; in short: as §2
Solanum lycopersicum [5] = assay: Effect on seed germination in Solanum lycopersicum (tomato) at 10^-4 to 10^-9 M after 5 days relative to control; assay type: functional, organism-based; in short: as §2
Allium cepa [6] = assay: Stimulation of root elongation in Allium cepa (onion) at 10^-4 to 10^-9 M after 7 days relative to control; assay type: functional, organism-based; in short: as §2
Solanum lycopersicum [7] = assay: Stimulation of shoot elongation in Solanum lycopersicum (tomato) at 10^-4 to 10^-9 M after 5 days relative to control; assay type: functional, organism-based; in short: as §2
Allium cepa [8] = assay: Effect on seed germination in Allium cepa (onion) at 10^-4 to 10^-9 M after 7 days relative to control; assay type: functional, organism-based; in short: as §2
Allium cepa [9] = assay: Stimulation of shoot elongation in Allium cepa (onion) at 10^-4 to 10^-9 M after 7 days relative to control; assay type: functional, organism-based; in short: as §2
Lactuca sativa [10] = assay: Effect on root elongation in Lactuca sativa (lettuce) at 10^-4 to 10^-9 M after 5 days relative to control; assay type: functional, organism-based; in short: as §1
Lactuca sativa [11] = assay: Inhibition of shoot elongation in Lactuca sativa (lettuce) at 10^-4 to 10^-9 M after 5 days relative to control; assay type: functional, organism-based; in short: as §1
Lactuca sativa [12] = assay: Inhibition of seed germination in Lactuca sativa (lettuce) at 10^-4 to 10^-9 M after 5 days relative to control; assay type: functional; in short: as §1
Lepidium sativum [13] = assay: Effect on seed germination in Lepidium sativum at 10^-4 to 10^-9 M after 3 days relative to control; assay type: functional, organism-based; in short: as §2
Lepidium sativum [14] = assay: Inhibition of shoot elongation in Lepidium sativum at 10^-4 to 10^-9 M after 3 days relative to control; assay type: functional; in short: as §2
Lepidium sativum [15] = assay: Effect on root elongation in Lepidium sativum at 10^-4 to 10^-9 M after 3 days relative to control; assay type: functional, organism-based; in short: as §2
Lactuca sativa [16] = assay: Inhibition of seed germination in Lactuca sativa (lettuce) at 10^-9 M after 5 days relative to control; assay type: functional; conditions: 120 h; in short: as §1

SMILES	Activity (Lactuca sativa [1])	inhibition (Allium cepa [2])	inhibition (Solanum lycopersicum [3])	Activity (Solanum lycopersicum [4])	Activity (Solanum lycopersicum [5])	Activity (Allium cepa [6])	Activity (Solanum lycopersicum [7])	Activity (Allium cepa [8])	Activity (Allium cepa [9])	Activity (Lactuca sativa [10])	inhibition (Lactuca sativa [11])	inhibition (Lactuca sativa [12])	inhibition (INH) (Lactuca sativa [12])	Activity (Lepidium sativum [13])	inhibition (INH) (Lepidium sativum [14])	Activity (Lepidium sativum [15])	inhibition at 0.001 µM (Lactuca sativa [16])
COc1cc([C@@H](O)[C@H]2CO[C@H](c3ccc(O)c(OC)c3)[C@H]2CO)ccc1O	Active	Active	Active	inactive	inactive	Active	Active	inactive	Active	inactive	Active	–	–	–	–	–	–
COc1cc([C@H](O)[C@H](CO)Oc2c(OC)cc([C@@H]3OC[C@@H]4[C@H]3CO[C@H]4c3cc(OC)c(O[C@@H](CO)[C@@H](O)c4ccc(O)c(OC)c4)c(OC)c3)cc2OC)ccc1O	Active	Active	Active	inactive	inactive	Active	Active	inactive	Active	inactive	Active	Active	–	–	–	–	–
COc1cc([C@@H]2Oc3c(OC)cc(/C=C/CO)cc3[C@H]2CO)ccc1O [DEHYDROCONIFERYL ALCOHOL]	Active	Active	Active	inactive	inactive	Active	Active	inactive	Active	inactive	Active	–	70%	inactive	30%	inactive	–
COc1cc(C[C@@H](CO)[C@H](CO)Cc2ccc(O)c(OC)c2)ccc1O [(+)-SECOISOLARICIRESINOL]	Active	Active	Active	inactive	inactive	Active	Active	inactive	Active	inactive	Active	Active	–	–	–	–	50%
COc1cc(/C=C/C(=O)O)ccc1Oc1ccc(/C=C/C(=O)O)cc1OC	Active	Active	Active	inactive	inactive	Active	Active	inactive	Active	inactive	Active	–	–	–	–	–	–
COc1cc([C@@H]2OC[C@H]3[C@@H]2CO[C@H]3c2ccc(O)c(OC)c2)ccc1O	Active	Active	Active	inactive	inactive	Active	Active	inactive	Active	inactive	Active	–	–	–	–	–	–
COc1cc([C@@H]2c3cc(O)c(OC)cc3C[C@H](CO)[C@H]2CO)ccc1O [(-)-ISOLARICIRESINOL]	Active	Active	Active	inactive	inactive	inactive	Active	inactive	Active	inactive	Active	Active	–	inactive	30%	inactive	50%
COc1cc([C@H](O)[C@@H](CO)Oc2c(OC)cc([C@@H]3Oc4c(OC)cc(/C=C/CO)cc4[C@H]3CO)cc2OC)ccc1O	Active	Active	Active	inactive	inactive	Active	Active	inactive	Active	inactive	Active	Active	–	–	–	–	–
COc1cc([C@@H](O)[C@@H](CO)Oc2c(OC)cc(/C=C/CO)cc2OC)ccc1O	Active	Active	Active	inactive	inactive	Active	Active	inactive	Active	inactive	Active	–	–	–	–	–	–
O=C(O)CNCP(=O)(O)O	Active	–	–	–	–	–	–	–	–	inactive	–	Active	–	–	–	–	–
COc1cc([C@H](O)[C@@H](CO)Oc2ccc(/C=C/CO)cc2OC)ccc1O (racemic)	Active	Active	Active	inactive	inactive	Active	Active	inactive	Active	inactive	Active	Active	–	–	–	–	–
COc1cc(C[C@H]2CO[C@H](c3ccc(O[C@@H](CO)[C@@H](O)c4ccc(O)c(OC)c4)c(OC)c3)[C@H]2CO)ccc1O	Active	Active	Active	inactive	inactive	Active	Active	inactive	Active	inactive	Active	Active	–	–	–	–	–
COc1cc(C[C@H]2CO[C@H](c3ccc(O)c(OC)c3)[C@H]2CO)ccc1O (racemic) [LARICIRESINOL]	Active	Active	Active	inactive	inactive	Active	Active	inactive	Active	inactive	Active	Active	–	inactive	30%	inactive	75%
CCC(CC)Nc1c([N+](=O)[O-])cc(C)c(C)c1[N+](=O)[O-]	Active	–	–	–	–	–	–	–	–	inactive	–	Active	–	–	–	–	–
